Assay outcomes: PubChem, Broad Institute
A selection: hits, their analogues and other compounds. The true share with any hit is near 2.2%.
dFosB act-1: activators of delta FosB homodimer, primary screen, biochemical, fluorescence polarization, TAMRA-CDK5 oligo, single point. activation, % at 25 µM. 0.99% of 340,000 active. AID 493131, 2011. purified delta FosB; percent of positive-control signal above neutral wells. Protein FosB (Mus musculus), P13346;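 active means mean activation above about 17%, with every replicate also reaching it, limit read from the data, passing the limit was not always enough; inconclusive means only one of the two conditions met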
Target sequence (P13346 whole entry, looked up): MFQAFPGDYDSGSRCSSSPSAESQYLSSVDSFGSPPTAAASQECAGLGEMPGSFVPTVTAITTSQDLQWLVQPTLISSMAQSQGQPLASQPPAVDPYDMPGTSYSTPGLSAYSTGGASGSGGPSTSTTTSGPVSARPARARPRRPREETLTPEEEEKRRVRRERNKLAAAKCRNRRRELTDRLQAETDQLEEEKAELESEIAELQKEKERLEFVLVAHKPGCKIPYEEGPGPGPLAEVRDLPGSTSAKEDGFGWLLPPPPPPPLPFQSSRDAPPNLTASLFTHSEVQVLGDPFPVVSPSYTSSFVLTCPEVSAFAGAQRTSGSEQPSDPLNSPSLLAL
CAL PDZ FP-1: CAL PDZ peptide-binding inhibitors, primary screen, biochemical, fluorescence polarization, Cer-tagged CAL PDZ, HTS. Golgi-associated PDZ and coiled-coil motif-containing protein (Homo sapiens), Q9HD26. inhibition, % at 20 µM. 0.02% of 330,000 active. AID 504414, 2011. purified CAL PDZ, TMR-peptide fluorescence polarization, 1 h;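 active means highest replicate inhibition of at least 40%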;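 further: plate controls were DMSO neutral control wells for no effect and unlabeled competitor peptide control wells for full effect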
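material = purified tagged CAL PDZ domain construct (CerCALP) | compound dosing = 20 µM, one dose | times = 1 h at RT | measured by = fluorescence polarization from S- and P-plane intensities, G-factor corrected | read-out = inhibition from polarization loss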
CAL PDZ FP-2: untagged CAL PDZ binding inhibitors, primary screen, biochemical, fluorescence polarization, HTS; Golgi-associated PDZ and coiled-coil motif-containing protein (Homo sapiens), Q9HD26; purified CAL PDZ, TMR-peptide fluorescence polarization, 1 h; inhibition, % at 24.9 µM; 0.92% of 300,000 active;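 active means mean inhibition of at least 30% with at least half of replicates also reaching 30%; inconclusive means no clear call, values can overlap the other calls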;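 further: 0% = DMSO neutral control and 100% = excess unlabeled competitor peptide PRC23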
DYRK1A inh: rat Dyrk1A kinase inhibitors, primary screen, biochemical, single point, plate reader; Dual specificity tyrosine-phosphorylation-regulated kinase 1A (Rattus norvegicus), Q63470; ADP-Glo luminescence, NFATc1 peptide; inhibition, % at 12.5 µM; 0.43% of 310,000 active; AID 504441, 2011; in the data active means inhibition above about 50%;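 further: plate controls were vehicle with enzyme for no effect and no enzyme for full effect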
CDK5 p35 inh: inhibitors of human CDK5/p35 kinase, primary screen, biochemical, single concentration; Cyclin-dependent kinase 5 (Homo sapiens) + Cyclin-dependent kinase 5 activator 1 (Homo …; Recombinant CDK5/p35, ADP-Glo luminescence, 60 min; inhibition, % at 10 µM; 0.01% of 330,000 active; AID 488839, 2010;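 active means highest replicate inhibition of at least 50% and at least 75% of replicates reaching 50%; inconclusive means only one of the two criteria met; inactive means both criteria failed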;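 further: plate controls were DMSO neutral control for no effect and GW8510 at 10 µM for full effect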
Rtt109 Vps75: inhibitors of C. albicans Rtt109/Vps75 HAT, primary screen, biochemical, ThioGlo CoA-SH fluorescence, plate reader; 0.16% of 330,000 active; purified Rtt109/Vps75, 4 h; inhibition, % at 34.9 µM; AID 540336, 2011; Histone acetyltransferase RTT109 (Candida albicans (strain SC5314 / ATCC MYA-2876)), …;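 active means inhibition of at least 50% in every replicate; inconclusive means best replicate reaches 50% inhibition but some replicates fall short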
Target sequence (Q5AAJ8 whole entry, looked up): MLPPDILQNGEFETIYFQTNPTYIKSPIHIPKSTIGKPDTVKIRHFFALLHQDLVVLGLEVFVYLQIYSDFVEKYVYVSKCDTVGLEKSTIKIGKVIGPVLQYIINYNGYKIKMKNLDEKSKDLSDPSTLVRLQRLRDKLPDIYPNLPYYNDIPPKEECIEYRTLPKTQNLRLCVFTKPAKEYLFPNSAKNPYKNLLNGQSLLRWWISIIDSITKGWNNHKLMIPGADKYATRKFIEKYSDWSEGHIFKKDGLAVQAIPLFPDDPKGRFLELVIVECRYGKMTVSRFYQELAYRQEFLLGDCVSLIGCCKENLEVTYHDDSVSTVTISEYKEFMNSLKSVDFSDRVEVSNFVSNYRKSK
dFosB act-2: activators of mouse delta FosB DNA binding, confirmation, biochemical, fluorescence polarization, TAMRA-CDK5 oligo, cherry-picked samples; shares compounds with dFosB act-1; purified delta FosB; normalised: neutral wells 0, positive control 100; activation, % at 24.9 µM; 2,400 tested, under 10 active; AID 588690, 2011;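 active means highest replicate activation at or above 34% and every replicate reaching that threshold; inconclusive means meets only one of the two criteria; inactive means meets neither criterion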;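 further: higher polarization means more probe DNA bound by delta FosB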
* = called active by the depositor; ? = inconclusive; . = not tested or not shown.

SMILES | dFosB act-1 | CAL PDZ FP-1 | CAL PDZ FP-2 | DYRK1A inh | CDK5 p35 inh | Rtt109 Vps75 | dFosB act-2
CC(Sc1nnc2c(n1)[nH]c1ccccc12)C(=O)NC1CCCCC1 (stereo not given) | 22* | -5 | 0 | -1 | 9 | 9 | 2
Cc1cnc(C(=O)N2CCN(S(=O)(=O)c3ccc(F)c(F)c3F)CC2)cn1 | 19* | 0 | 10 | . | 1 | -8 | -2
Cc1ccc(OCC(=O)NNC(=O)Nc2ccc(Cl)cc2)c(Br)c1 | 23* | 0 | -1 | 0 | 0 | -5 | 1
N#C/C(=C/c1ccc(CNC(=O)C(=O)Nc2cc(Cl)cc(Cl)c2)o1)C(=O)NCc1cccnc1 | 53* | -1 | -7 | -6 | 1 | -4 | 0
CCOC(=O)C/C(N)=N/N(C)c1ncc(C(F)(F)F)cc1Cl | -7 | 0 | -2 | -1 | -7 | -3 | .
CCn1nnc(NC(=O)c2ccc(-c3ccc(Cl)cc3)o2)n1 | -15 | -6 | 0 | 0 | -2 | . | .
O=C(N/N=C/c1ccccn1)c1cc(-c2ccc3ccccc3c2)n[nH]1 | 19* | -2 | -3 | -3 | 0 | 0 | 3
C[C@]1(O)CC(=O)C=C[C@H]1Nc1ccccc1 | -2 | -1 | -4 | 5 | 0 | 2 | .
O=C(Cc1ccccc1)Nc1nnc(SCC(=O)NC2CCCC2)s1 | -6 | -1 | -6 | . | 0 | -2 | .
C=CCNC(=O)/C(=C/c1cn(-c2ccccc2)nc1-c1cccc([N+](=O)[O-])c1)NC(=O)c1ccccc1 | 19* | 0 | -1 | -1 | 0 | 6 | 5
COc1ccc2nc(NC(=O)CC3Oc4ccccc4NC3=O)sc2c1 (stereo not given) | 7 | -1 | -4 | -3 | 2 | -2 | .
Cc1ccc(COc2ccc(/C=N/NC(=O)c3nnn(-c4nonc4N)c3COc3ccc(F)cc3)cc2)cc1 | 48* | 0 | -6 | 2 | 0 | -16 | 0
CC(CCc1ccccc1)NC(=O)CN1CCSc2ccccc21 (stereo not given) | -15 | -1 | -10 | 1 | 2 | 1 | .
CN(C(=O)COC(=O)/C=C/c1ccc2c(c1)OCO2)c1c(N)n(Cc2ccccc2)c(=O)[nH]c1=O | 53* | -1 | -1 | 11 | -4 | 5 | 1
C=CCN(c1ccccc1OC)S(=O)(=O)c1cccc(C(=O)NCc2cccs2)c1 | -5 | 0 | . | . | -1 | -7 | .
Cc1ccc(C)c(NC(=O)CN2C(=O)NC(CCc3ccccc3)C2=O)c1 (stereo not given) | 34* | -1 | 0 | -4 | -1 | -5 | 1
COc1ccccc1CNC(=O)COC(=O)c1cc(=O)c2ccccc2o1 | -2 | -1 | . | 11 | 0 | 19 | .
O=C(Cn1ncc2c([nH]c3ccccc32)c1=O)Nc1ccc(F)cc1F | 64* | -2 | -2 | -4 | 1 | 0 | 9
O=C(NC1CCCC1)C(c1ccc(F)cc1)N(Cc1ccccc1Cl)C(=O)CCl (stereo not given) | -1 | 0 | 1 | -5 | 1 | -4 | .
Cc1c(-c2nc(N)nc(Nc3ccccc3)n2)oc2ccccc12 | 52* | -2 | -4 | 11 | 0 | 22 | -1
CN(Cc1ccccc1)S(=O)(=O)c1cccc(C(=O)O)c1 | -3 | 0 | 0 | -3 | 0 | -11 | .
CCOC(=O)C1=C(CC)Nc2ccccc2N/C1=N\S(=O)(=O)c1ccccc1F | -7 | -1 | -8 | 7 | -1 | -5 | .
COc1ccc(NC(=O)c2cn(C)c(=O)c3cc(OC)c(OC)cc23)c(OC)c1 | 20* | 0 | -3 | -3 | 0 | 11 | 2
COc1cc(/C=C(/Sc2nnc(-c3ccc(F)cc3)o2)C(=O)O)ccc1OC(F)F | 2 | -1 | 10 | -6 | 1 | -1 | .
COC(=O)C1=C(COc2ccccc2)NC(=O)NC1c1ccc(Br)cc1 (stereo not given) | 35* | 0 | 2 | 46 | 1 | 4 | 2
SMILES | dFosB act-1 | CAL PDZ FP-1 | CAL PDZ FP-2 | DYRK1A inh | CDK5 p35 inh | Rtt109 Vps75 | dFosB act-2
COc1ccc(NC(=O)NNC(=O)COc2ccc3cc(Br)ccc3c2)cc1 | 5 | -1 | -2 | -13 | -1 | 0 | .
C/C(=N\NC(=O)C1(C)CC1(Br)Br)c1ccc(NC(=O)C2CCC2)cc1 (stereo not given) | 5 | -1 | -2 | 0 | 1 | 4 | .
COc1ccccc1NS(=O)(=O)c1cccc(NC(=O)Nc2ccc(Cl)cc2)c1 | 26* | -6 | -8 | -1 | 0 | 17 | 1
COC(=O)c1ccc(NC(=O)CN2C(=O)NC3(CCC(C)CC3)C2=O)cc1 (stereo not given) | 18* | -1 | 56* | . | 0 | -9 | 3
CCOc1cccc(/C=C2/NC(=O)N(CC(=O)Nc3cccc(C)c3)C2=O)c1O | 23* | 0 | -6 | 5 | 0 | -9 | 2
Cc1cccc(N/C(N)=N/c2nc(C)cc(=O)[nH]2)c1 | 7 | 0 | -2 | 4 | 3 | 2 | .
CC(=O)Nc1ccc(S(=O)(=O)NCCS(=O)(=O)N2CCN(c3ccccc3F)CC2)cc1 | 22* | -2 | 0 | 0 | 2 | 1 | 2
CCC(C)C(NC(=O)c1ccccc1NC(=O)c1ccco1)C(=O)NNC(=O)c1ccc(OC)cc1 (stereo not given) | 14 | 1 | 4 | 3 | 0 | 4 | .
CCN(CC)S(=O)(=O)c1ccc(N2CCOCC2)c(NC(=O)c2cccc3ccccc23)c1 | 0 | 0 | 2 | 0 | 0 | 14 | .
Cc1ccc(-c2nnn(CC(=O)Nc3ccc(S(=O)(=O)N4CCC(C)CC4)cc3)n2)cc1 | 68* | 0 | -3 | 5 | -4 | 7 | 7
CC(=O)NC(=S)Nc1ccccc1N1CCCCC1 | -8 | -1 | 4 | 0 | 0 | . | .
COc1ccc2nc(NC(=O)c3ccc4ncsc4c3)sc2c1 | 22* | -2 | . | 22 | 0 | 0 | 5
Cc1cc(C)cc(NC(=O)c2ccc(NC(=O)c3ccco3)cc2)c1 | -4 | -3 | -4 | -1 | 1 | -8 | .
O=C(NCc1ccccc1Cl)c1cccc(NC2=NC3CS(=O)(=O)CC3S2)c1 (stereo not given) | -5 | -1 | . | 4 | -1 | 3 | .
